The values that follow come from ChEMBL document CHEMBL1148940, “New luffariellolide derivatives from the Indonesian sponge Acanthodendrilla sp” (2004).

Assay [1] concerns Escherichia coli. Kind of assay: Antimicrobial activity against Escherichia coli DSM 10290 at 5 ug/disk after 24 hrs. It is filed as functional. The method in brief:
(§1)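 Agar plate disk diffusion: disks impregnated with test sample (5 or 10 µg per disk) placed on agar plates previously inoculated with the organism, with solvent controls. Plates incubated 24 h at 37 °C. Read-out is the diameter (mm) of the clear inhibition zone around the disk. A sample is scored active when the zone exceeds 7 mm.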

Assay [2] deals with Escherichia coli. Briefly: Antimicrobial activity against Escherichia coli DSM 10290 at 10 ug/disk after 24 hrs. It is filed as functional. The note with it: for zone of inhibition at 10 µg/disc: DSM 10290, 24 h, read-out: IZ. The method in brief:
(§2)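 Agar plate disk diffusion: disks impregnated with sample (5 or 10 µg per disk) placed on agar plates pre-inoculated with the test organism; solvent controls run against each organism. Plates incubated at 37 °C for 24 h, then clear inhibition zones around the disk measured in mm; sample scored active when zone exceeded 7 mm.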

In a further assay the test system is HeLa. Kind of assay: Cytotoxicity against human HeLa cells by MTT assay. Format: functional, cell-based.
The subject of assay [3] is Candida albicans. Kind of assay: Antimicrobial activity against Candida albicans at 10 ug/disk after 24 hrs. It is filed as functional. Particulars: read-out: IZ. In a few lines:
as §2

For assay [4], the system named is Staphylococcus aureus. Briefly: Antimicrobial activity against Staphylococcus aureus ATCC 25923 at 10 ug/disk after 24 hrs. The note with it: for zone of inhibition at 10 µg/disc: ATCC 25923, 24 h, read-out: IZ.
Assay [5] concerns Cladosporium herbarum. Briefly: Antimicrobial activity against Cladosporium herbarum DSM 63422 at 10 ug/disk after 24 hrs. It is filed as functional. Particulars: for zone of inhibition at 10 µg/disc: DSM 63422, 24 h, read-out: IZ. In a few lines:
as §2

Another assay has as its system PC-12. Kind of assay: Cytotoxicity against rat PC12 cells by MTT assay. It is filed as functional, cell-based. A general note: Tetrazolium assays rely on reduction of a dye to a coloured formazan, in cell work by metabolically active cells.
For assay [6], the system named is Bacillus subtilis. Kind of assay: Antimicrobial activity against Bacillus subtilis DSM 2109 at 5 ug/disk after 24 hrs. It is filed as functional. Particulars: for zone of inhibition at 5 µg/disc: DSM 2109, 24 h, read-out: IZ. In a few lines:
as §2

For assay [7], the system named is Cladosporium herbarum. Kind of assay: Antimicrobial activity against Cladosporium herbarum DSM 63422 at 5 ug/disk after 24 hrs. It is filed as functional, organism-based. The method in brief: as §2
For assay [8], the system named is Bacillus subtilis. Briefly: Antimicrobial activity against Bacillus subtilis DSM 2109 at 10 ug/disk after 24 hrs. It is filed as functional. Particulars: DSM 2109, 24 h, read-out: IZ. In a few lines: as §2
Assay [9] concerns Candida albicans. Kind of assay: Antimicrobial activity against Candida albicans at 5 ug/disk after 24 hrs. Format: functional. The method in brief:
as §2

In assay [10] the test system is Staphylococcus aureus. Briefly: Antimicrobial activity against Staphylococcus aureus ATCC 25923 at 5 ug/disk after 24 hrs. It is filed as functional. In a few lines: as §1
For the next assay, the system named is L5178Y. Briefly: Cytotoxicity against mouse L5178Y cells by MTT assay. Format: functional. Particulars: read-out: ED50 (the source's name).
Assay [11] deals with Cladosporium herbarum. Kind of assay: Antimicrobial activity against Cladosporium herbarum DSM 63422 by serial dilution assay. It is filed as functional.

≈ marks a conversion by molar mass, not a printed value. Calls of active or inactive are those of the source.

With `COC1OC(=O)C=C1CC/C=C(\C)CC/C=C(\C)CCC1=C(C)CCCC1(C)C` (stereo not given), the result in the assay on Escherichia coli [1], in the assay on Escherichia coli [2], in the assay with HeLa, with PC-12, with Cladosporium herbarum [7] and with Staphylococcus aureus [10] was inactive. The zone of inhibition at 10 µg/disc is 9 mm in the assay on Candida albicans [3], 10 mm with Staphylococcus aureus [4], 15 mm in the assay with Cladosporium herbarum [5] and 9 mm in the assay with Bacillus subtilis [8]. Besides, the zone of inhibition at 5 µg/disc in the assay on Bacillus subtilis [6] was determined as 7 mm; in the assay with Candida albicans [9] (read-out: IZ), 9 mm. The EC50 in the assay with L5178Y amounted to 0.7 µg/mL (≈ 1.75 µM).
Consider `CCOC1OC(=O)C=C1CC/C=C(\C)CC/C=C(\C)CCC1=C(C)CCCC1(C)C` (stereo not given), for which the outcome in the assay on Escherichia coli [1], with HeLa, in the assay on Staphylococcus aureus [4], in the assay on Cladosporium herbarum [5], with PC-12 and with Bacillus subtilis [6] was inactive. For the same compound, the outcome in the assay on Cladosporium herbarum [7], with Candida albicans [9] and in the assay on Staphylococcus aureus [10] was inactive. Moreover, the zone of inhibition at 10 µg/disc with Escherichia coli [2] stood at 12 mm; with Candida albicans [3], 9 mm; in the assay with Bacillus subtilis [8], 7 mm. Moreover, the EC50 with L5178Y was above 100 µg/mL.
`CC1=C(CC/C(C)=C/CC/C(C)=C/CCC2=CC(=O)OC2O)C(C)(C)CCC1=O` (stereo not given) [ACANTHOLIDE B]: the result in the assay with Escherichia coli [1], in the assay with HeLa, with PC-12, in the assay on Bacillus subtilis [6], in the assay with Cladosporium herbarum [7] and with Candida albicans [9] was inactive. The result in the assay with Staphylococcus aureus [10] was inactive. Moreover, the zone of inhibition at 10 µg/disc with Escherichia coli [2] turned out to be 9 mm; with Candida albicans [3] it was 10 mm; in the assay on Staphylococcus aureus [4], 10 mm; in the assay on Cladosporium herbarum [5], 10 mm; in the assay on Bacillus subtilis [8], 12 mm. In addition, the EC50 in the assay on L5178Y was above 10 µg/mL.
Regarding `CC(=O)[C@]1(CC/C(C)=C/CC/C(C)=C/CCC2=CC(=O)OC2O)[C@@H](O)CCC1(C)C` (stereo not given in full) [ACANTHOLIDE D], the outcome in the assay on HeLa and with PC-12 was inactive. Besides, the EC50 in the assay with L5178Y was above 10 µg/mL.
Consider `CC(=O)[C@]1(CC/C(C)=C/CC/C(C)=C/CCC2=CC(=O)OC2O)[C@H](O)CCC1(C)C` (stereo not given in full) [ACANTHOLIDE E], for which the outcome with HeLa and with PC-12 was inactive. For the same compound, in the assay with L5178Y, the EC50 was found to be 7 µg/mL (≈ 16.7 µM).
Broadly, the MIC is the least concentration at which growth counts as inhibited. Read a low MIC as a more susceptible organism. For `CC1=C(CC/C(C)=C/CC/C(C)=C/CCC2=CC(=O)OC2O)C(C)(C)CCC1` (stereo not given) [LUFFARIELLOLIDE], the zone of inhibition at 5 µg/disc in the assay with Escherichia coli [1] (DSM 10290, 24 h, read-out: IZ) amounted to 7 mm; with Bacillus subtilis [6], 7 mm; in the assay with Staphylococcus aureus [10] (ATCC 25923, 24 h, read-out: IZ) it was 7 mm. Also, the zone of inhibition at 10 µg/disc with Escherichia coli [2] was 10 mm; in the assay with Candida albicans [3] it was 10 mm; in the assay on Staphylococcus aureus [4], 11 mm; in the assay with Cladosporium herbarum [5], 20 mm; in the assay on Bacillus subtilis [8], 12 mm. In addition, the outcome in the assay on HeLa, in the assay on PC-12, in the assay with Cladosporium herbarum [7] and in the assay with Candida albicans [9] was inactive. In addition, in the assay on Cladosporium herbarum [11], the lowest concentration to inhibit growth (MIC) was 10.4 µg/mL (≈ 26.9 µM). In addition, the EC50 in the assay on L5178Y came to 3.3 µg/mL (≈ 8.54 µM).
For NYSTATIN, the MIC in the assay on Cladosporium herbarum [11] stood at 1.06 µg/mL.
